We go through nine compounds from ChEMBL document CHEMBL3621132, “Discovery of diazepane amide DORAs and 2-SORAs enabled by exploration of isosteric quinazoline replacements” (Bioorg Med Chem Lett, 2015).

pIC50, pKi: −log10 of the molar value.

In data set [1] the target is Orexin receptor type 1 (Homo sapiens) (UniProt O43613). The data set can be described thus: Binding affinity to human orexin 1 receptor expressed in CHO cells after 3 hrs by radioligand binding assay.
In a further data set the target is T1, Orexin receptor type 2 (Homo sapiens, UniProt O43614).
T1 sequence (O43614 whole entry): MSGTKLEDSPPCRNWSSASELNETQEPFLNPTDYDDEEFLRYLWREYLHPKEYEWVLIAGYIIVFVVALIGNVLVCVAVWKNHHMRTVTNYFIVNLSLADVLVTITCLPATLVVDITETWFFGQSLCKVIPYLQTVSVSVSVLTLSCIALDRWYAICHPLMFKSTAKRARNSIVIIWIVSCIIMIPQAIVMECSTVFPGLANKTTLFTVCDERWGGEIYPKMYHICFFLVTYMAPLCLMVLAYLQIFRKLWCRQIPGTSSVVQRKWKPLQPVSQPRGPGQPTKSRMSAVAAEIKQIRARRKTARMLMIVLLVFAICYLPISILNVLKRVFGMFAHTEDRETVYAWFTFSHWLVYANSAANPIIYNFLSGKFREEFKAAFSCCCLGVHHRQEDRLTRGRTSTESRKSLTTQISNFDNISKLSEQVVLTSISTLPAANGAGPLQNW
Briefly: Antagonist activity at human orexin 2 receptor expressed in CHO cells assessed as inhibition of orexin-A-induced intracellular calcium level after 60 mins by FLIPR assay. The format is functional, cell-based.

Data set [2] deals with Orexin receptor type 2 (Homo sapiens) (UniProt O43614). Briefly: Binding affinity to human orexin 2 receptor expressed in CHO cells after 3 hrs by radioligand binding assay.
Data set [3] is described as follows: Clearance in dog at 0.125 mg/kg, iv. The format is ADME, organism-based, Canis lupus familiaris. To be noted: in vivo. An outline of the steps:
(§1)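 Intravenous PK in rat (2 mg/kg) and dog (0.125 or 0.5 mg/kg), vehicle 100% DMSO, n = 2. Clearance, Vdss and half-life were determined.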

For data set [4], the system named is Liver microsome. Briefly: Bioactivation of compound in rat liver microsomes assessed as AUC of GSH-adduct formation at 10 uM after 60 mins by HRMS analysis relative to labetalol. To be noted: 1 h.
Data set [5] relates to Liver microsome. Briefly: Bioactivation of compound in human liver microsomes assessed as AUC of GSH-adduct formation at 10 uM after 60 mins by HRMS analysis relative to labetalol. The note with it: 1 h. (Liver microsomes are vesicles of endoplasmic reticulum, rich in cytochrome P450 enzymes.)
Data set [6] is described as follows: Clearance in dog at 0.5 mg/kg, iv. The format is ADME, organism-based, Canis lupus familiaris. The note with it: in vivo. In a few lines: as §1
Data set [7] in a line: Cmax in mouse at 300 mg/kg, po. It is filed as ADME, organism-based. Also on record: dose 300 mg/kg, route oral. To be noted: in vivo. An outline of the steps:
(§2)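 Mice were dosed orally at 300 mg/kg as the free base in 20% Vitamin E TPGS in water, during the active phase of the sleep study. Cmax and Tmax were taken from plasma.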

Data set [8] is described as follows: Cmax in rat at 10 mg/kg, po. Also on record: dose 10 mg/kg, route oral. It is filed as ADME, organism-based. The note with it: in vivo. In a few lines: (§3)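 Rats were dosed orally at 10 mg/kg in 100% PEG200 (n = 2), as the free base or the hydrochloride salt. AUC, Tmax, Cmax and bioavailability (F) were derived from plasma levels.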
The nature of data set [9]: Oral bioavailability in rat at 10 mg/kg. It is filed as ADME, organism-based. The note with it: in vivo. In a few lines:
as §3

The nature of data set [10]: Apparent permeability of the compound assessed […] by cell based assay. The format is physicochemical.
Data set [11] can be described thus: Lipophilicity, log D of the compound by HPLC analysis. The format is physicochemical.
The subject of data set [12] is P-glycoprotein. The data set can be described thus: Permeability of the compound assessed as rat p-glycoprotein-mediated permeability ratio from basolateral to apical direction. It is filed as ADME. To be noted: not told.
Data set [13] is described as follows: Clearance in rat at 2 mg/kg, iv. It is filed as ADME, organism-based. To be noted: in vivo. An outline of the steps: as §1
A short description of data set [14]: Oral bioavailability in dog at 3 mg/kg. The note with it: in vivo. The format is ADME, organism-based, Canis lupus familiaris. In a few lines: (§4)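 Oral dosing in dogs at 3 mg/kg as the free base in 20% Vitamin E TPGS in water (n = 2). AUC, Tmax, Cmax and oral bioavailability were determined from plasma.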
Data set [15] in a line: Volume of distribution at steady state in rat at 2 mg/kg, iv. The format is ADME, organism-based. To be noted: in vivo, read-out: Vdss. In a few lines:
as §1

Data set [16] in a line: Plasma protein binding in human. It is filed as ADME, cell-free. To be noted: read-out: PPB (converted).
The nature of data set [17]: Half life in dog at 0.5 mg/kg, iv. The note with it: in vivo. It is filed as ADME, organism-based, Canis lupus familiaris. In a few lines:
as §1

Data set [18] in a line: AUC in dog at 3 mg/kg, po. The format is ADME, organism-based, Canis lupus familiaris. To be noted: in vivo.
The nature of data set [19]: Half life in rat at 2 mg/kg, iv. The format is ADME, organism-based. To be noted: in vivo. An outline of the steps:
as §1

Data set [20] is described as follows: Tmax in mouse at 300 mg/kg, po. The format is ADME, organism-based. The note with it: in vivo. An outline of the steps:
as §2

Data set [21] in a line: Cmax in dog at 3 mg/kg, po. It is filed as ADME, organism-based, Canis lupus familiaris. Also noted: dose 3 mg/kg, route oral. The note with it: in vivo. In a few lines: as §4
A short description of data set [22]: AUC in rat at 10 mg/kg, po. The format is ADME, organism-based. To be noted: in vivo.
The nature of data set [23]: Plasma protein binding in dog. It is filed as ADME, cell-free, Canis lupus familiaris. The note with it: read-out: PPB (converted).
Data set [24] in a line: Plasma protein binding in rat. The format is ADME, cell-free. The note with it: read-out: PPB (converted).
The nature of data set [25]: Tmax in rat at 10 mg/kg, po. The format is ADME, organism-based. To be noted: in vivo. An outline of the steps:
as §3

Data set [26] is described as follows: Tmax in dog at 3 mg/kg, po. The format is ADME, organism-based, Canis lupus familiaris. To be noted: in vivo. In a few lines:
as §4

In data set [27] the test system is P-glycoprotein. The data set can be described thus: Permeability of the compound assessed as human p-glycoprotein-mediated permeability ratio from basolateral to apical direction. It is filed as ADME. To be noted: not told.
Data set [28] can be described thus: Volume of distribution at steady state in dog at 0.5 mg/kg, iv. The format is ADME, organism-based, Canis lupus familiaris. To be noted: in vivo, read-out: Vdss. An outline of the steps:
as §1

Data set [29] addresses Orexin receptor type 2 (Homo sapiens) (UniProt O43614). Briefly: Antagonist activity at human orexin 2 receptor expressed in CHO cells assessed as inhibition of orexin-A-induced intracellular calcium level after 60 mins by FLIPR assay. The note with it: 1 h. Background: A change in cytosolic calcium serves as a functional read-out for many receptors and channels.

A word on the pKi: it is −log10 of the Ki, conventionally taken in molar units. Usually pIC50 stands for the negative decadic logarithm of the IC50, by convention in mol/L. `Cc1ncc(C)c(N2CC[C@@H](C)N(C(=O)c3ccccc3-n3nccn3)CC2)n1` gave a negative-log Ki (pKi) in data set [1] of 5.44. The pIC50 at Orexin receptor type 2 is 7.09.

In the case of `C[C@@H]1CCN(c2nc(Cl)ncc2Cl)CCN1C(=O)c1ccccc1-n1nccn1`, the pKi in [1] is 6.07; in [2] it was 8.96. In addition, the pIC50 at Orexin receptor type 2 was 7.60.

Usually clearance stands for the rate of elimination divided by the concentration. For the compound `Cc1ccc(-n2nccn2)c(C(=O)N2CCN(c3ncc(C(F)(F)F)c(C)n3)CC[C@H]2C)c1`, the values for the pKi in [1] and in [2] were 8.80 and 9.30, respectively. Further, the pIC50 at Orexin receptor type 2 is 7.07. Besides, the clearance in data set [3] stood at 10 mL/min/kg.

`Cc1ccc(-n2nccn2)c(C(=O)N2CCN(c3nc4cc(Cl)ccc4o3)CC[C@H]2C)c1` [SUVOREXANT]: the Activity with Liver microsome [4] and in the data set on Liver microsome [5] was greater than 95% throughout.

A word on the Cmax: it is the highest concentration seen after dosing. The bioavailability is dose-corrected exposure relative to a reference, in per cent. A high value points to much systemic uptake. What is called Papp is a coefficient for how fast a substance crosses the barrier. The logD is lipophilicity at a set pH, counting ionised and neutral species. Lower therefore signals a more hydrophilic compound. The term efflux ratio denotes the permeability from basolateral to apical divided by that in the opposite direction, in the common usage. The half-life is the time needed for the level to fall by half in the phase considered. The AUC is the area under the concentration-time curve, a measure of exposure. A higher AUC goes with more exposure. For orientation: Tmax means the time at which the peak concentration occurs. For the compound `Cc1ncc(Cl)c(N2CC[C@@H](C)N(C(=O)c3ccccc3-n3nccn3)CC2)n1`, the values for the pKi in data set [1] and in data set [2] were 5.74 and 8.44, respectively. Moreover, the clearance is 15 mL/min/kg in data set [6] and 118 mL/min/kg in [13]. Further, the figures for the Cmax in [7], in data set [8] and in [21] were 18000 nM, 900 nM and 1300 nM, respectively. Also, the negative-log IC50 (pIC50) on Orexin receptor type 2 was 7.32. Also, the bioavailability in [9] came to 35%; in data set [14], 19%. Further, in data set [10], the Papp was determined as 34 ×10⁻⁶ cm/s. Besides, the logD in data set [11] was 2.8. Besides, the efflux ratio came out at 1.5 in the data set on P-glycoprotein [12] and 0.7 in the data set with P-glycoprotein [27]. The results for the Vd in [15] and in [28] were 7 L/kg and 0.8 L/kg, respectively. For the same compound, the fraction unbound in data set [16] was 0.05; in [23], 0.05; in data set [24] it was 0.12. Moreover, the values for the half-life in data set [17] and in data set [19] were 54 min and 192 min, respectively. Moreover, the AUC turned out to be 1.8 µM·h in data set [18] and 1.2 µM·h in [22]. Also, the time of peak concentration (Tmax) in data set [20] was 60 min; in data set [25] it was 24 min; in [26], 24 min.

Take `Cc1ccc(-n2nccn2)c(C(=O)N2CCN(c3ncc(C)c(Cl)n3)CC[C@H]2C)c1`: the pKi in data set [1] is 8.41; in [2], 9.40. Also, the pIC50 (at Orexin receptor type 2; in data set [29]) was 7.55 each time. The compound further came in with a clearance in data set [3] of 8 mL/min/kg.

In turn, `C[C@@H]1CCN(c2ncc(C(F)(F)F)c(Cl)n2)CCN1C(=O)c1ccccc1-n1nccn1` showed a pKi in data set [1] of 8.29. Also, the pIC50 (on Orexin receptor type 2; in data set [29]) was 7.06 in each case.

Turning to `COc1nc(N2CC[C@@H](C)N(C(=O)c3ccccc3-n3nccn3)CC2)ncc1C(F)(F)F`, the pKi is 8.20 in data set [1] and 9.15 in data set [2]. The pIC50 (on Orexin receptor type 2; in [29]) was 7.68 each time. Besides, the clearance in [3] stood at 3 mL/min/kg.

Take `Cc1ccc(-n2nccn2)c(C(=O)N2CCN(c3ncc(C(F)(F)F)c(Cl)n3)CC[C@H]2C)c1`: the values for the pKi in data set [1] and in [2] were 9.15 and 9.22, respectively. The pIC50 (at Orexin receptor type 2; in data set [29]) was 6.85 each time. In [3], this compound came in with a clearance of 15 mL/min/kg.
